Measured values reported in ChEMBL document CHEMBL2407075, “Sulphonamido-quinoxalines: search for anticancer agent” (Eur J Med Chem, 2013).

Key:
Assay type in all cases: functional
MOLT-4 [1] = experiment: Growth inhibition of human MOLT4 cells assessed as cell growth at 10^-7 M after 48 hrs by sulforhodamine B assay; conditions: MOLT-4, 48 h, read-out: Activity
SW-620 [2] = experiment: Growth inhibition of human SW620 cells assessed as cell growth at 10^-6 M after 48 hrs by sulforhodamine B assay; conditions: SW-620, 48 h, read-out: Activity
SK-MEL-28 [3] = experiment: Growth inhibition of human SK-MEL-28 cells assessed as cell growth at 10^-8 M after 48 hrs by sulforhodamine B assay; conditions: SK-MEL-28, 48 h, read-out: Activity
M14 [4] = experiment: Growth inhibition of human M14 cells after 48 hrs by sulforhodamine B assay; conditions: M14, 48 h, read-out: LC50 (the source's name)
Procedure, shortened: (§1)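 Adherent cells in RPMI 1640 with 5% FBS and 2 mM L-glutamine were plated at 5000–40,000 cells/well and grown 24 h. Five concentrations (0.01–100 µM, DMSO stock) were added for 48 h at 37 °C. Cells were fixed with cold TCA (10% final) and stained with SRB, read at 515 nm. GI50 came from log concentration–growth curves against time-zero and control plates.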

SF-539 = experiment: Growth inhibition of human SF539 cells after 48 hrs by sulforhodamine B assay; conditions: SF-539, 48 h; for CC50: read-out: LC50 (the source's name); procedure, shortened: as §1
SK-MEL-28 [5] = experiment: Growth inhibition of human SK-MEL-28 cells assessed as cell growth at 10^-5 M after 48 hrs by sulforhodamine B assay; conditions: SK-MEL-28, 48 h, read-out: Activity
RXF 393 = experiment: Growth inhibition of human RXF393 cells assessed as cell growth at 10^-7 M after 48 hrs by sulforhodamine B assay; conditions: RXF 393, 48 h, read-out: Activity
MOLT-4 [6] = experiment: Growth inhibition of human MOLT4 cells assessed as cell growth at 10^-8 M after 48 hrs by sulforhodamine B assay; conditions: MOLT-4, 48 h, read-out: Activity
NCI-H522 = experiment: Growth inhibition of human NCI-H522 cells assessed as cell growth at 10^-4 M after 48 hrs by sulforhodamine B assay; conditions: NCI-H522, 48 h, read-out: Activity
NCI-H226 = experiment: Growth inhibition of human NCI-H226 cells assessed as cell growth at 10^-8 M after 48 hrs by sulforhodamine B assay; conditions: NCI-H226, 48 h, read-out: Activity
BT-549 = experiment: Growth inhibition of human BT549 cells after 48 hrs by sulforhodamine B assay; conditions: BT-549, 48 h; for CC50: read-out: LC50 (the source's name); procedure, shortened: as §1
[7] = Growth inhibition of human Hs 578T cells assessed as cell growth at 10^-7 M after 48 hrs by sulforhodamine B assay; conditions: read-out: Activity
Procedure, shortened: (§2)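 Five-dose screen at NCI. Cells in RPMI 1640 with 5% FBS and 2 mM L-glutamine, seeded at 5000–40,000 cells/well and grown 24 h at 37 °C, 5% CO2 before dosing, with time-zero plates TCA-fixed. Drug diluted from DMSO stock to 0.01, 0.1, 1, 10 and 100 µM final, 48 h. Cells fixed with cold TCA (10% final), stained with 0.4% SRB and read at 515 nm. Percent growth from Tz, control and test absorbances; GI50, TGI and LC50 from dose-response curves.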

SNB-19 = experiment: Growth inhibition of human SNB19 cells assessed as cell growth at 10^-8 M after 48 hrs by sulforhodamine B assay; conditions: SNB-19, 48 h, read-out: Activity
IGROV-1 = experiment: Growth inhibition of human IGROV1 cells assessed as cell growth at 10^-5 M after 48 hrs by sulforhodamine B assay; conditions: IGROV-1, 48 h, read-out: Activity; procedure, shortened: as §2
RPMI-8226 = experiment: Growth inhibition of human RPMI8226 cells assessed as cell growth at 10^-7 M after 48 hrs by sulforhodamine B assay; conditions: RPMI-8226, 48 h, read-out: Activity
OVCAR-3 [8] = experiment: Growth inhibition of human OVCAR3 cells assessed as cell growth at 10^-8 M after 48 hrs by sulforhodamine B assay; conditions: OVCAR-3, 48 h, read-out: Activity
PC-3 = experiment: Growth inhibition of human PC3 cells assessed as cell growth at 10^-4 M after 48 hrs by sulforhodamine B assay; conditions: PC-3, 48 h, read-out: Activity
COLO 205 = experiment: Growth inhibition of human COLO205 cells assessed as cell growth at 10^-4 M after 48 hrs by sulforhodamine B assay; conditions: COLO 205, 48 h, read-out: Activity
Procedure, shortened: (§3)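 Five-dose NCI-60 run (0.01, 0.1, 1, 10 and 100 µM, as 10-fold dilutions from a DMSO stock made at 400× the top final level). Cells were grown in RPMI 1640 with 5% FBS and 2 mM glutamine and plated for 24 h. They were then exposed for 48 h at 37 °C and 5% CO2. TCA fixation was followed by SRB staining with A515 read-out. Percent growth was taken relative to time-zero and control plates.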

SR = experiment: Growth inhibition of human SR cells assessed as cell growth at 10^-5 M after 48 hrs by sulforhodamine B assay; conditions: read-out: Activity
M14 [9] = experiment: Growth inhibition of human M14 cells assessed as cell growth at 10^-4 M after 48 hrs by sulforhodamine B assay; conditions: M14, 48 h, read-out: Activity
DU-145 = experiment: Growth inhibition of human DU145 cells assessed as cell growth at 10^-8 M after 48 hrs by sulforhodamine B assay; conditions: DU-145, 48 h, read-out: Activity; procedure, shortened: as §3
LOX IMVI = experiment: Growth inhibition of human LOXIMVI cells assessed as cell growth at 10^-4 M after 48 hrs by sulforhodamine B assay; conditions: read-out: Activity
SW-620 [10] = experiment: Growth inhibition of human SW620 cells after 48 hrs by sulforhodamine B assay; conditions: SW-620, 48 h; for CC50: read-out: LC50 (the source's name); procedure, shortened: as §1
UACC-62 = experiment: Growth inhibition of human UACC62 cells assessed as cell growth at 10^-4 M after 48 hrs by sulforhodamine B assay; conditions: UACC-62, 48 h, read-out: Activity
HCT-15 [11] = experiment: Growth inhibition of human HCT15 cells assessed as cell growth at 10^-7 M after 48 hrs by sulforhodamine B assay; conditions: HCT-15, 48 h, read-out: Activity; procedure, shortened: as §2
OVCAR-5 = experiment: Growth inhibition of human OVCAR5 cells assessed as cell growth at 10^-5 M after 48 hrs by sulforhodamine B assay; conditions: OVCAR-5, 48 h, read-out: Activity
OVCAR-3 [12] = experiment: Growth inhibition of human OVCAR3 cells after 48 hrs by sulforhodamine B assay; conditions: OVCAR-3, 48 h; for CC50: read-out: LC50 (the source's name); procedure, shortened: as §1
HCT-15 [13] = experiment: Growth inhibition of human HCT15 cells after 48 hrs by sulforhodamine B assay; conditions: HCT-15, 48 h; for CC50: read-out: LC50 (the source's name); procedure, shortened: as §1
SK-OV-3 = experiment: Growth inhibition of human SKOV3 cells assessed as cell growth at 10^-4 M after 48 hrs by sulforhodamine B assay; conditions: SK-OV-3, 48 h, read-out: Activity
SK-MEL-5 = experiment: Growth inhibition of human SK-MEL-5 cells assessed as cell growth at 10^-7 M after 48 hrs by sulforhodamine B assay; conditions: SK-MEL-5, 48 h, read-out: Activity

Compound | growth at 0.1 µM (MOLT-4 [1]) | growth at 1 µM (SW-620 [2]) | growth at 0.01 µM (SK-MEL-28 [3]) | CC50 (M14 [4]) | TGI (SF-539) | CC50 (SF-539) | growth at 10 µM (SK-MEL-28 [5]) | growth at 0.1 µM (RXF 393) | growth at 0.01 µM (MOLT-4 [6]) | growth at 100 µM (NCI-H522) | growth at 0.01 µM (NCI-H226) | CC50 (BT-549) | growth at 0.1 µM [7] | growth at 0.01 µM (SNB-19) | growth at 10 µM (IGROV-1) | growth at 0.1 µM (RPMI-8226) | growth at 0.01 µM (OVCAR-3 [8]) | growth at 100 µM (PC-3) | growth at 100 µM (COLO 205) | growth at 10 µM (SR) | further results
O=S(=O)(Nc1ccc(Cl)cc1)c1ccc2nc(-c3ccccc3)c(-c3ccccc3)nc2c1 | 94% | 88% | 97% | > 100 µM | > 100 µM | > 100 µM | 21% | 103% | 97% | 67% | 91% | > 100 µM | 98% | 100% | 24% | 101% | 100% | 42% | 73% | -48% | growth at 100 µM (M14 [9]): 77%; growth at 0.01 µM (DU-145): 105%; growth at 100 µM (LOX IMVI): 66%; TGI (SW-620 [10]): > 100 µM; CC50 (SW-620 [10]): > 100 µM; growth at 100 µM (UACC-62): 62%; growth at 0.1 µM (HCT-15 [11]): 98%; growth at 10 µM (OVCAR-5): 6%; CC50 (OVCAR-3 [12]): > 100 µM; TGI (HCT-15 [13]): > 100 µM; CC50 (HCT-15 [13]): > 100 µM; growth at 100 µM (SK-OV-3): 65%; growth at 0.1 µM (SK-MEL-5): 95%
O=S(=O)(Nc1ccccn1)c1ccc2nc(-c3ccccc3)c(-c3ccccc3)nc2c1 | 95% | 87% | 101% | > 100 µM | > 100 µM | > 100 µM | 19% | 109% | 96% | 31% | 100% | > 100 µM | 94% | 100% | 30% | 104% | 92% | 23% | 57% | -42% | GI50 (BT-549): 1.58 µM; growth at 100 µM (M14 [9]): 69%; growth at 0.01 µM (DU-145): 102%; growth at 100 µM (LOX IMVI): 57%; TGI (SW-620 [10]): > 100 µM; CC50 (SW-620 [10]): > 100 µM; growth at 100 µM (UACC-62): 64%; growth at 0.1 µM (HCT-15 [11]): 98%; growth at 10 µM (OVCAR-5): 8%; GI50 (OVCAR-3 [12]): 2.17 µM; CC50 (OVCAR-3 [12]): > 100 µM; TGI (HCT-15 [13]): > 100 µM; CC50 (HCT-15 [13]): > 100 µM; growth at 100 µM (SK-OV-3): 37%; growth at 0.1 µM (SK-MEL-5): 92%
